Bioassay records as filed in PubChem.
Shown are actives, neighbours in structure and some others; about 2.6% of the full set was active somewhere.
miR-122 sensor – miR-122 Renilla sensor signal increase in Huh7, primary screen, miR-122 inhibitor project, cell-based, single point, plate reader; Huh7 miR-122 Renilla luciferase sensor, 48 h; neutral wells = 0, positive control = 100; activation (reporter increase), % at 12.5 µM; 340,000 compounds, 0.3% hits;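 active = mean replicate activation score at least 90 and every replicate individually at or above 90; inconclusive = only one of the two criteria met; inactive = neither criterion met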;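 also: higher luciferase means less miR-122 activity so hits act as miR-122 inhibitors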
F508del corr – F508del CFTR correction, initial screen, CFBE line, single point | CFBE cells, YFP halide quenching; stimulated with forskolin plus potentiator P3; % fluorescence drop versus neutral controls | activity (quench increase), % at 7.58 µM | 350,000 compounds, 0.36% hits | AID 720511, 2013;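 active = mean added fluorescence quench of at least 8% versus neutral control, with both replicates also reaching 8%; inconclusive = only one of the mean or replicate conditions met; inactive = mean below 8% and not both replicates reaching 8%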;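 also: cells transiently co-express mutant CFTR-F508del with the halide-sensitive YFP; corrector assay measuring rescue of mutant channel to the surface after 24 h compound exposure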
E-sel inducer – E-selectin induction in HUVECs, primary screen, imaging, HUVEC, immunofluorescence imaging, single point. normalized: neutral wells 0, TNF-alpha wells 100. activation, % at 7.58 µM. 260,000 compounds, 0.37% hits. AID 686992, 2013;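 active = mean E-selectin-positive cell signal at least 10% of the positive control, reached in at least 60% of replicates, without over 20% cell loss; inconclusive = no rule given, readout overlaps actives, possibly toxicity-flagged; inactive = the rest, including those meeting only one limit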
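System: HUVEC, human umbilical vein endothelial cells; quantity: 3,000 cells/well; buffer or medium: EGM-2 medium, gelatin-coated wells; dosing: single-point compound dose; detection: immunofluorescence imaging; evaluation: % PE-positive cells; benchmarks: TNF-alpha, DMSO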
GSIS activator – GLuc luminescence reporter in INS-1E cells, primary screen for activators of glucose-dependent secretion of insulin | INS-1E GLuc reporter insulin secretion, 2-3 h | activation, % at 16.6 µM | 370,000 compounds, 0.61% hits;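 active = lowest replicate activation of at least 40%, so every replicate reaches that level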;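 also: 0% = median of neutral control wells and 100% = median of IBMX positive control wells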
ERAP1 HTS inh – human ERAP1 aminopeptidase inhibitors, primary screen, biochemical, single point, plate reader; recombinant ERAP1, Leu-AMC fluorescence, 60 min; inhibition, % at 10.7 µM; 340,000 compounds, 0.15% hits; Endoplasmic reticulum aminopeptidase 1 (Homo sapiens), Q9NZ08;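 active = mean replicate inhibition of at least 30%, or all replicates individually reaching that 30% level; inactive = mean below 30% and not every replicate reaching it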;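 also: 0% = neutral control wells and 100% = L-leucinethiol positive control wells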
Target sequence (Q9NZ08 whole entry, looked up): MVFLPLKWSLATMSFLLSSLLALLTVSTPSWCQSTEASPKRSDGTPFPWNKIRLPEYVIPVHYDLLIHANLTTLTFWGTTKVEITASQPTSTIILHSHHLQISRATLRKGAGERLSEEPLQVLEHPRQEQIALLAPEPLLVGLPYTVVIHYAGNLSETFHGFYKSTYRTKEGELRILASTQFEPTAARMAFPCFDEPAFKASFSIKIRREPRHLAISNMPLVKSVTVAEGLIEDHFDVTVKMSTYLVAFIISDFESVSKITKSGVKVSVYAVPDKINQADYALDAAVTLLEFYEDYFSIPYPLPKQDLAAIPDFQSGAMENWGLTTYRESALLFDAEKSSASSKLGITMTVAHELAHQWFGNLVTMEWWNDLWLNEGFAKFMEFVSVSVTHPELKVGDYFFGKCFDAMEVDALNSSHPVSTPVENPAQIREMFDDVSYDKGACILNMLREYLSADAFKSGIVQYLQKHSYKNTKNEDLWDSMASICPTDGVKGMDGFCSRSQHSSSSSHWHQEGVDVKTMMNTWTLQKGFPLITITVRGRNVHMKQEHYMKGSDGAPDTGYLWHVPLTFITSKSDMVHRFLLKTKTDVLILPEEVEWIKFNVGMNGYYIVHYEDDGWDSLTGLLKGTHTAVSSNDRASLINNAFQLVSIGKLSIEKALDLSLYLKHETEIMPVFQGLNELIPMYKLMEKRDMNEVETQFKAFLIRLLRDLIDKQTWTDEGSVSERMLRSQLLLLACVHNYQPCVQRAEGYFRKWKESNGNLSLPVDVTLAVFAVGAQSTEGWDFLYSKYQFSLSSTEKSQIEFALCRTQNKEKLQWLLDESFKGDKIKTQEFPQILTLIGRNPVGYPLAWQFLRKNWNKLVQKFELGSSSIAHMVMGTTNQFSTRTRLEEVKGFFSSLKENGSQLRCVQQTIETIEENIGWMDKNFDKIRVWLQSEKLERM
DENV2 CPE rescue – inhibitors of DENV2 cytopathic effect, primary screen, cell-based, plate reader, single concentration | AID 651640, 2012 | 350,000 compounds, 1.7% hits | DENV2-infected cells, cytopathic effect rescue | CPE inhibition, % at 9.99 µM; in the data active = CPE inhibition above about 20%, passing the limit was not always enough; inconclusive = no clear call, values can overlap the other calls; tested in BHK-21 cells;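 also: 0% = median of neutral control wells and 100% = median of positive control wells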
* hit, by the source's call; u = inconclusive; x = no result shown; ! = not confirmed by another sample; [ ] = dose if it differs, or a comment.

SMILES	miR-122 sensor	F508del corr	E-sel inducer	GSIS activator	ERAP1 HTS inh	DENV2 CPE rescue
C[C@@H]1CN([C@H](C)CO)C(=O)c2cc(NC(=O)Nc3ccc(C(F)(F)F)cc3)ccc2O[C@@H]1CN(C)Cc1ccc(Cl)c(Cl)c1	-3[16.7 µM]	0	-3	-6	0	46*
CC(NC(=O)/C(C#N)=C/c1ccc(OCC(=O)O)cc1)c1ccccc1 (stereo not drawn)	6	0	0	4	35*	-2
COC(=O)[C@]12CCCCC=C1N(Cc1cccc3ccccc13)C(=O)[C@H](CC(=O)NCCC(C)C)C2	x	0	0	9	-3	109*
Cc1ccc(NS(=O)(=O)c2cc(C(=O)NCc3ccncc3)ccc2C)cc1	117*	2	0	0	-3	9
Cc1noc(C)c1S(=O)(=O)Nc1ccc2c(c1)C(=O)N([C@@H](C)CO)C[C@@H](C)[C@H](CN(C)Cc1ccncc1)O2	-4[16.7 µM]	1	-6	12	2	3
CCC(=O)NC[C@@H]1N[C@@H](CO)[C@H]1c1ccc(-c2cccc(C#N)c2)cc1	30[16.7 µM]	-2	0	12	-3	2
O=C(C1CCCCC1)N1CC2(C1)[C@@H](c1ccccc1)[C@H](CO)N2Cc1nccs1	x	3	0	0	-2	6
CC(C)=C[C@H]1C[C@H](C)[C@H]2CC[C@H](C)c3c(O[C@@H]4OC[C@@H](O)[C@H](O)C4O)c(O)c(C)c1c32 (stereo partly drawn)	-11	0	0	122*	1	-2
C[C@@H]1CN([C@H](C)CO)C(=O)c2cc(NC(=O)C3CCCCC3)ccc2O[C@@H](C)CCCCO[C@H]1CN(C)Cc1ccc(C(F)(F)F)cc1	-1[16.7 µM]	4	0	-22	x	-9
C=CCN1c2ccccc2[C@]23C[C@@H](C(=O)OC)N(C(=O)c4cccs4)C2=NC(C(=O)OC)=C(C(=O)OC)[C@H]13	0	8.0*	0	x	-2	-4
O=C(Cc1ccc(F)cc1)NC(Cc1c[nH]c2ccccc12)C(=O)O (stereo not drawn)	-1	1	0	19	-2	-7
COc1ccc(C(CCNC(C)c2ccccc2)C(C)C)cc1 (stereo not drawn)	-6	1	x	-28	x	-11
CCN(C(=O)CSc1nc2ccccc2c(=O)n1-c1ccc(C)cc1)C1CCS(=O)(=O)C1 (stereo not drawn)	x	1	x	-4	1	x
CS(=O)(=O)N[C@@H]1C[C@@H]2O[C@@H](CO)CC[C@@H]2O[C@@H]1CCc1ccc(-c2ccccc2F)cc1	x	0	x	x	2	21*
CSCCC(NC(=O)c1ccco1)C(=O)NC1CCCCCC1 (stereo not drawn)	x	2	0	11	0	u
COCCNC(=O)[C@H]1[C@H](CO)[C@H]2Cn3c(cccc3=O)[C@@H]1N2Cc1cc(F)ccc1F	-1[16.7 µM]	-5	0	22	2	40*
CCOC(=O)Cc1csc(N/N=C/c2cccc([N+](=O)[O-])c2)n1	x	-1	x	9	0	29*
C[C@@H]1CN([C@@H](C)CO)C(=O)Cc2cc(NC(=O)CCCCCC(=O)Nc3ccccc3N)ccc2O[C@@H]1CN(C)C(=O)Nc1ccc2c(c1)OCO2	-6[16.7 µM]	-2	181*	14	1	-6
O=C(Nc1ccc(Cl)c(Cl)c1)N[C@H]1CC[C@@H](CCn2cc(C3CC3)nn2)O[C@H]1CO	x	-1	0	-17	-2	-5
COCCCNC(=O)C(=O)NCC(c1ccco1)N1CCN(c2ccc(OC)cc2)CC1 (stereo not drawn)	-10	0	x	50*	1	-4
O=C(Nc1ccc(S(=O)(=O)Nc2ncccn2)cc1)c1nn(Cc2ccccc2)c(=O)c2ccccc12	16	6	0	31	1	-2
COc1ccc(NC(=O)N2[C@@H]3CNC[C@H]2C3c2ccc(-c3ccc(OC)cc3)cc2)cc1 (stereo partly drawn)	x	-3	0	-7	-3	-2
CCn1nc(C(=O)OCC(=O)N(CCC#N)c2ccccc2)c2ccccc2c1=O	-7	-2	x	25	2	75*
CO[C@@H]1CN(C)C(=O)c2cc(NS(=O)(=O)CC(F)(F)F)ccc2OC[C@H](C)N(CC2CCCCC2)C[C@H]1C	x	-4	0	-17	x	13
O=C(COC(=O)c1c2c(nc3ccccc13)CCN(Cc1ccccc1)C2)Nc1c(F)cccc1F	175*	x	0	12	-3	0
SMILES	miR-122 sensor	F508del corr	E-sel inducer	GSIS activator	ERAP1 HTS inh	DENV2 CPE rescue
CNC(=O)C[C@H]1CC[C@H]2[C@H](COc3ccc(NC(=O)NCc4ccccc4)cc3C(=O)N2C)O1	17[16.7 µM]	1	0	0	x	u
Cc1noc(C)c1S(=O)(=O)N(C)C[C@H]1Oc2ccc(NC(=O)Cc3ccccc3)cc2CC(=O)N([C@@H](C)CO)C[C@@H]1C	0[16.7 µM]	-3	-3	6	x	-1
O=C(C[C@H]1C=C[C@H](NC(=O)Nc2ccccc2F)[C@@H](CO)O1)NCc1ccc(F)cc1	x	-2	-1	17	-3	-1
C[C@@H]1CN([C@H](C)CO)C(=O)Cc2cc(NS(=O)(=O)c3ccc(F)cc3)ccc2O[C@@H]1CN(C)S(C)(=O)=O	5[16.7 µM]	1	0	23	4	31*
O=c1cc(-c2ccccc2)nc(Sc2ccc([N+](=O)[O-])cc2[N+](=O)[O-])[nH]1	-1	0	x	2	x	0
C[C@H](CO)N1C[C@H](C)[C@H](CN(C)S(=O)(=O)c2ccc(Cl)cc2)Oc2ccc(NS(=O)(=O)c3ccc(F)cc3)cc2CC1=O	7[16.7 µM]	-1	92*	6	x	-12
COc1cc(OC)cc(C(=O)NCCC(c2ccccc2)c2ccccc2)c1	13	-1	x	-4	-2	45*
O=C(Nc1cccc([N+](=O)[O-])c1)N1CCCCCC1	-4	0	x	63*	-1	-5
Cc1cc(C)c2c(N)c(C(=O)c3ccc(Br)cc3)oc2n1	x	2	x	26	1	46*
COc1ccc(S(=O)(=O)N(C)C[C@H]2Oc3ccc(NC(=O)Nc4c(C)noc4C)cc3C(=O)N([C@H](C)CO)C[C@@H]2C)cc1	2[16.7 µM]	1	55*!	11	-5	-10
COc1ccc(S(=O)(=O)Nc2ccc3c(c2)C(=O)N([C@H](C)CO)C[C@@H](C)[C@H](CN(C)S(=O)(=O)c2ccc(F)cc2)O3)cc1	6[16.7 µM]	1	0	-6	0	25*
C[C@@H]1CN([C@H](C)CO)C(=O)c2cc(NC(=O)Nc3ccccc3)ccc2O[C@@H](C)CCCCO[C@@H]1CN(C)C(=O)C1CCCCC1	1[16.7 µM]	0	x	x	2	71*
